Each block holds one compound with its values, some of them ahead of it. Active and inactive are the calls of the source. The calls are words filed in the database; no cut-off is given here.
What was measured:
[1] = Induction of singlet oxygen generation in PBS assessed as singlet oxygen quantum yield at pH 7.4 irradiated with 415 nm LED light by ABDA sensor based UV-Vis spectrometer analysis; assay type: functional
[2] = Absorption property of the compound in PBS containing 1% DMSO assessed as maximum absorption wavelength at pH 7.4 by UV-visible spectrophotometric method; assay type: physicochemical; details: buffer
[3] = Emission property of the compound in DMSO assessed as maximum emission wavelength; assay type: physicochemical
[4] = Absorption property of the compound in PBS assessed as molar extinction coefficient by absorbance based analysis; assay type: physicochemical; details: buffer
[5] = Induction of singlet oxygen generation in DMSO assessed as singlet oxygen quantum yield at pH 7.4 irradiated with 530 nm LED light by ABDA sensor based UV-Vis spectrometer analysis; assay type: functional
[6] = Absorption property of the compound in DMSO assessed as maximum absorption wavelength at pH 7.4 by UV-visible spectrophotometric method; assay type: physicochemical
[7] = Fluorescence property of the compound in DMSO assessed as quantum yield; assay type: physicochemical
[8] = Solubility of the compound in PBS containing 1% DMSO assessed as aggregate formation by measuring reduction in fluorescence intensity at 2 uM at pH 7.4 by fluorescence analysis; assay type: physicochemical; details: buffer, pH 7.4, 2 µM
PANC-1 [9] = assay: Induction of apoptosis in human PANC-1 cells at 0.5 uM incubated for 3 hrs followed by irradiation with 525 nm green lamp light for 15 mins and measured after 24 hrs by Annexin V-FITC/PI staining based fluorescence microscopy; details: time 1635.0 min
PANC-1 [10] = assay: Antitumor activity against human PANC-1 cell 3D spheroids assessed as spheroid diameter at 0.063 to 1.5 uM incubated for 3 hrs under dark conditions by ReadyProbes Blue/Green reagent based cell viability imaging analysis; assay type: functional; details: dose 0.063-1.5 µM
Procedure, shortened: (§1)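 PANC-1 spheroids incubated 3 h with compound (0–1.5 μM), then either kept dark or irradiated 15 min with a green-filtered lamp (emission max 525 nm, 16.61 J/cm2). Diameter and morphology were assessed from bright-field images. Viability was imaged at 10× with the ReadyProbes Blue/Green kit: Hoechst 33342 stains all nuclei blue, and a green nuclear dye stains dead cells.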

PANC-1 [11] = assay: Antitumor activity against human PANC-1 cell 3D spheroids assessed as reduction in spheroid diameter at 0.063 to 1.5 uM incubated for 3 hrs followed by irradiation with 525 nm green lamp light for 15 mins and measured after 27 hrs by ReadyProbes Blue/Green reagent based cell viability imaging analysis; assay type: functional; details: dose 0.063-1.5 µM, time 1815.0 min; procedure, shortened: as §1
PANC-1 [12] = assay: Antitumor activity against human PANC-1 cell 3D spheroids assessed as total spheroid breakage at 0.063 to 1.5 uM incubated for 3 hrs under dark conditions by ReadyProbes Blue/Green reagent based cell viability imaging analysis; assay type: functional; details: dose 0.063-1.5 µM; procedure, shortened: as §1
PANC-1 [13] = assay: Induction of ROS production in human PANC-1 cells assessed as increase in green fluorescence intensity at 2 uM incubated for 3 hrs followed by irradiation with 530 nm LED light for 10 mins by DCFH2-DA staining based fluorescence microscopy; assay type: functional, cell-based; details: time 190.0 min
Procedure, shortened: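 PANC-1 cells in reduced-serum Opti-MEM received compound from a DMSO stock (2 μM final) for 3 h, plus the ROS sensor DCFH2-DA. Cells were irradiated at 530 nm for 10 min (11.14 J/cm2). Green DCF fluorescence was imaged by fluorescence microscopy and compared with non-irradiated cells and with single-agent irradiated controls.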

PANC-1 [14] = assay: Antitumor activity against human PANC-1 cell 3D spheroids assessed as changes in spheroid morphology and density incubated for 3 hrs followed by irradiation with 525 nm green lamp light for 15 mins and measured after 27 hrs by ReadyProbes Blue/Green reagent based cell viability imaging analysis; assay type: functional; details: dose 0.063-1.5 µM, time 1815.0 min; procedure, shortened: as §1
PANC-1 [15] = assay: Antitumor activity against human PANC-1 cell 3D spheroids assessed as spheroid cell death at 0.063 to 1.5 uM incubated for 3 hrs under dark conditions by Hoechst33342 staining based analysis; assay type: functional; details: dose 0.063-1.5 µM; procedure, shortened: as §1
PANC-1 [16] = assay: Phototoxicity against human PANC-1 cells assessed as reduction in cell viability incubated for 3 hrs followed by 525 nm green-light irradiation for 15 mins and measured after overnight incubation by MTT assay; assay type: functional, cell-based
Procedure, shortened: (§2)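 PANC-1 cells were treated with compound (0–2 μM), then either kept dark or irradiated 15 min under a green-filtered lamp (emission max 525 nm, 16.61 J/cm2). Cells were then cultured 24 h in the dark, and viability was read by standard MTT assay. Data are mean ± SD, n = 9; IC50 was taken from the dose–response.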

PANC-1 [17] = assay: Induction of apoptosis in human PANC-1 cells at 0.5 uM incubated for 3 hrs followed by incubation under dark conditions for 30 mins by Annexin V-FITC/PI staining based flow cytometric analysis; assay type: functional, cell-based; details: time 210.0 min
PANC-1 [18] = assay: Antitumor activity against human PANC-1 cell 3D spheroids assessed as total spheroid breakage at 1.5 uM incubated for 3 hrs followed by irradiation with 525 nm green lamp light for 15 mins and measured after 27 hrs by ReadyProbes Blue/Green reagent based cell viability imaging analysis; assay type: functional; details: time 1815.0 min; procedure, shortened: as §1
PANC-1 [19] = assay: Antitumor activity against human PANC-1 cell 3D spheroids assessed as spheroid cell death at 0.38 to 1.5 uM incubated for 3 hrs followed by irradiation with 525 nm green lamp light for 15 mins and measured after 27 hrs by Hoechst33342 nuclear staining based analysis; assay type: functional; details: dose 0.38-1.5 µM, time 1815.0 min; procedure, shortened: as §1
PANC-1 [20] = assay: Dark toxicity against human PANC-1 cells assessed as reduction in cell viability incubated for 24 hrs by MTT assay; assay type: functional, cell-based; details: PANC-1, 24 h; procedure, shortened: as §2
[21] = Absorption property of the compound in PBS assessed as molar extinction coefficient in presence of BSA by absorbance based analysis; assay type: physicochemical; details: buffer
[22] = Solubility of the compound in DMEM medium assessed as aggregate formation by measuring reduction in fluorescence intensity at 9 uM by fluorescence analysis; assay type: physicochemical
[23] = Photostability of the compound in PBS assessed as absorbance at 546 nm at 2 uM measured upon irradiation with 530 nm LED light in presence of BSA by absorbance based analysis; assay type: physicochemical; details: buffer
[24] = Solubility of the compound in Opti-MEM medium assessed as aggregate formation by measuring reduction in fluorescence intensity at 9 uM by fluorescence analysis; assay type: physicochemical
[25] = Solubility of the compound in PBS containing 1% DMSO assessed as aggregate formation by measuring reduction in singlet oxygen formation irradiated with 530 nm LED light by ABDA sensor based UV-Vis spectrometer analysis; assay type: physicochemical; details: buffer
[26] = Induction of singlet oxygen generation in PBS assessed as singlet oxygen quantum yield at pH 7.4 irradiated with 490 nm LED light by ABDA sensor based UV-Vis spectrometer analysis; assay type: functional

- Activity [2]: 458 nm
Compound: Nc1cc2c3c(cccc3c1Br)C(=O)C=C2
- Activity [1]: 0.1

- Activity [2]: 427 nm
Compound: COc1ccc2cccc3c2c1C(=O)C(Br)=C3
- Activity [1]: 0.89

- Activity [3]: 597 nm
- Activity [4]: 12736 M⁻¹ cm⁻¹
- Activity [2]: 548 nm
- Activity [6]: 518 nm
- Activity [7]: 0.26
Compound: Nc1ccc2c3c(cccc13)C(=O)C=C2
- Activity [5]: < 0.01

- Activity [2]: 418 nm
Compound: COc1ccc2cccc3c2c1C(=O)C=C3
- Activity [1]: 0.68

- Activity [3]: 602 nm
- solubility [8]: Insoluble
- Activity [2]: 546 nm
- Activity [21]: 12695 M⁻¹ cm⁻¹
- solubility [22]: Insoluble
- Activity [6]: 525 nm
- Stabilty [23]: Stable
- solubility [24]: Insoluble
- solubility [25]: Insoluble
- Activity [7]: 0.29
Compound: Nc1c(Br)cc2c3c(cccc13)C(=O)C(Br)=C2
- Activity (PANC-1 [9]): Active
- Activity (PANC-1 [10]): inactive
- Activity (PANC-1 [11]): Active
- Activity (PANC-1 [12]): inactive
- Activity (PANC-1 [13]): Active
- Activity (PANC-1 [14]): Dose-Dependent Effect
- Activity (PANC-1 [15]): inactive
- Activity (PANC-1 [16]): Dose-Dependent Effect
- IC50 (PANC-1 [16]; PANC-1, light or radiation study): 0.166 µM
- Activity (PANC-1 [17]): inactive
- Activity [5]: 0.47
- Activity (PANC-1 [18]): Active
- Activity (PANC-1 [19]): Active
- IC50 (PANC-1 [20]): > 2 µM

Compound: O=C1OC2(c3ccccc31)c1cc(Br)c(O)c(Br)c1Oc1c2cc(Br)c(O)c1Br
- Activity [26]: 0.57

- Activity [2]: 457 nm
Compound: Nc1cc2c3c(cccc3c1)C(=O)C=C2
- Activity [1]: 0.18

- Activity [7]: 0.5
Compound: CCN(CC)c1ccc2c(-c3ccccc3C(=O)O)c3ccc(=[N+](CC)CC)cc-3oc2c1.[Cl-] [RHODAMINE]

- Activity [4]: 10000 M⁻¹ cm⁻¹
Compound: O=C1C=Cc2cccc3cccc1c23 [PERINAPHTHENONE]
- Activity [1]: 1

- Activity [2]: 439 nm
Compound: O=C1C=Cc2cccc3ccc(O)c1c23
- Activity [1]: 0.96

- Activity [2]: 485 nm
Compound: Nc1cc2c3c(c(O)ccc3c1)C(=O)C=C2
- Activity [26]: < 0.01

From ChEMBL document CHEMBL4834495, “A Green-Absorbing, Red-Fluorescent Phenalenone-Based Photosensitizer as a Theranostic Agent for Photodynamic Therapy” (ACS Med Chem Lett, 2021)
